Laboratory results as given in publication PMC9394215 (Journal for Immunotherapy of Cancer, 2022).

How the values were obtained:
NPP4 = target: T1, NPP4 (Homo sapiens, UniProt Q9Y6X5); experiment: NPP4 assay; format: biochemical
T1 sequence (Q9Y6X5 16-407 limits assumed): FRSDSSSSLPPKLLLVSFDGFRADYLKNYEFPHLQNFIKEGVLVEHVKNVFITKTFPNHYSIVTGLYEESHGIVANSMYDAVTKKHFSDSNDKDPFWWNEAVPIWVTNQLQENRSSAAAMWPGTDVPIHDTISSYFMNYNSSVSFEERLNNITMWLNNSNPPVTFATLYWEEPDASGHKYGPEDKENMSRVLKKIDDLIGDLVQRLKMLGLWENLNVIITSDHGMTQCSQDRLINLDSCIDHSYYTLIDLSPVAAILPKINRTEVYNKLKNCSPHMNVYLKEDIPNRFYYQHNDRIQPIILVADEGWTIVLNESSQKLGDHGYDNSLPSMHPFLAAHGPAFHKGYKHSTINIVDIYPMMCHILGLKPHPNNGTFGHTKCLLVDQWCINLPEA
Summary of the method: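 Purified soluble NPP4 (1200 ng, Sf9-expressed) was incubated with 50 µM test compound, 2% DMSO and 300 µM diadenosine tetraphosphate. Buffer: 10 mM HEPES, 2 mM CaCl2, 1 mM MgCl2, pH 8.0; 90 min at 37°C with shaking. The reaction was heat-stopped (90°C, 5 min) and chilled on ice. Product ATP was quantified by capillary electrophoresis.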

CD38 = target: T2, CD38 (Homo sapiens, UniProt P28907); experiment: CD38 assay; format: biochemical
T2 sequence (P28907 43-300 limits assumed): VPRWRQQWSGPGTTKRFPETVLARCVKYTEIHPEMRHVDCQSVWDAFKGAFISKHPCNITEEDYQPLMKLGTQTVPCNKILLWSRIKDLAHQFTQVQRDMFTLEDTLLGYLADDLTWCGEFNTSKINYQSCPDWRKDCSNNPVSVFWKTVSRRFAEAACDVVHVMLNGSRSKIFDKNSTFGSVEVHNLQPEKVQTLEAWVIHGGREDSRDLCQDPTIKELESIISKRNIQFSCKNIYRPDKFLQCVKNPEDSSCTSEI
Summary of the method: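 Either CD38 (5 ng) or NPP5 (250 ng) was mixed with 50 µM test compound and 100 µM NAD+ as substrate. For CD38 the reaction buffer was 10 mM HEPES, pH 7.4.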

[1] = stated without method or reference; cited from earlier work
NPP1 = target: T3, NPP1 (Homo sapiens, UniProt P22413); experiment: NPP1 assay; format: biochemical
T3 sequence (P22413 98-925 limits assumed): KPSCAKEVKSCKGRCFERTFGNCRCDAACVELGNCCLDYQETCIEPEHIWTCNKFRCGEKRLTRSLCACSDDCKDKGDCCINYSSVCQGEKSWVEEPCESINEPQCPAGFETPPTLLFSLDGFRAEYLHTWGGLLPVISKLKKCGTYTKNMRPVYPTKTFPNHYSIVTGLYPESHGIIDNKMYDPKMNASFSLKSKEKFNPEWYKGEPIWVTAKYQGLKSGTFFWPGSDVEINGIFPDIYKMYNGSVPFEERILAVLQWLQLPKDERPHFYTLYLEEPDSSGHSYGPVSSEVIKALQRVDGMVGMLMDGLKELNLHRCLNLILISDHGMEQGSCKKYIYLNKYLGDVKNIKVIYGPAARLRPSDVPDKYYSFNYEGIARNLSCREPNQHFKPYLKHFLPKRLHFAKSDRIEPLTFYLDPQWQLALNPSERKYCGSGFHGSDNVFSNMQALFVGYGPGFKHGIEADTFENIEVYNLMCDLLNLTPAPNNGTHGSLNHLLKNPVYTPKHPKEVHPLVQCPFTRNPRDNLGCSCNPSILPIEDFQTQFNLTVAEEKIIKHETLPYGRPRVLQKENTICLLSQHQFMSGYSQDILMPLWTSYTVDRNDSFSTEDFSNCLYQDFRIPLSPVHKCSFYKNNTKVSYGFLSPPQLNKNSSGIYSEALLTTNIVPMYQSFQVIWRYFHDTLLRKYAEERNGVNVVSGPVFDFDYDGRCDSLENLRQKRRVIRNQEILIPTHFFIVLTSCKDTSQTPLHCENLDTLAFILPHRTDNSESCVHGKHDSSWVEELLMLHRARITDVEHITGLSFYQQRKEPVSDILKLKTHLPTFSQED
Summary of the method: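 Crude soluble NPP1 (800 ng, Sf9-expressed) was incubated with 50 µM test compound, 2% DMSO and 300 µM ATP. Buffer: 10 mM CHES, pH 9.0, 2 mM CaCl2, 1 mM MgCl2; 30 min at 37°C with shaking. The reaction was stopped by 5 min at 90°C, then cooled on ice. Product AMP was quantified by capillary electrophoresis.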

human CD39 [2] = target: T4, human CD39 (Homo sapiens, UniProt P49961); format: biochemical
T4 sequence (P49961 1-510): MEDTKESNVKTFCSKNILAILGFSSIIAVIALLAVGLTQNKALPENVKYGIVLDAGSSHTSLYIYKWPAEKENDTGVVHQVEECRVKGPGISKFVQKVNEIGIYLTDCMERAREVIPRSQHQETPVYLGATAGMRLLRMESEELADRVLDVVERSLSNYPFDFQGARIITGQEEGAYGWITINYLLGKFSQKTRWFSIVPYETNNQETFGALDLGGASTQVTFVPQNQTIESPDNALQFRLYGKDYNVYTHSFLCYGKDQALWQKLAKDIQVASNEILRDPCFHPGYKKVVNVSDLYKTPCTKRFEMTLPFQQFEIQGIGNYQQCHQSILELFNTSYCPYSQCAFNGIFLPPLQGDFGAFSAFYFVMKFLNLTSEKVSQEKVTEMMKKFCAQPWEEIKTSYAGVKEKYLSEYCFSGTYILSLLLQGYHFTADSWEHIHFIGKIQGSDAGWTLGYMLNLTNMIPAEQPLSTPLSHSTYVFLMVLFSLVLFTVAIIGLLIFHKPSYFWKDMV
Summary of the method: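 CD39 came from human umbilical cord membranes (50.0 ng protein per well). Substrate was 50 µM ATP in 10 mM HEPES, 2 mM CaCl2, 1 mM MgCl2, pH 7.4, with ≤2% DMSO. Enzyme and test compound were preincubated 5 min at 37°C; reaction ran 15 min at 37°C. Malachite green/molybdate was added and A600 read after 20 min at 25°C, minus a heat-denatured enzyme blank. Screening was at 10 µM; curves spanned 0.1–300 µM; n=3.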

[3] = ref 61 62; cited from earlier work
human CD39 [4] = target: T4, human CD39; experiment: Inhibition type experiments, malachite green assay on recombinant human CD39; format: biochemical
[5] = read-out: % inhibition at 50 µM

Molecule Cc1cc(Nc2ncc(Cl)c(Nc3ccccc3S(=O)(=O)C(C)C)n2)c(OC(C)C)cc1C1CCNCC1 [ceritinib, Ceritinib] has an IC50 (NPP4) of over 50 µM, an inhibition at 50 µM (NPP4; [5]) of 15% and an IC50 (CD38) of over 50 µM. The inhibition at 50 µM (CD38; [5]) was 19%, the “pKb of the piperidine nitrogen” value [1] was about 10 and the IC50 (NPP1) was over 50 µM. For the same molecule, the inhibition at 50 µM (NPP1; [5]) was 8%, the IC50 (human CD39 [2]) was 11.3 ± 0.8 µM and the inhibition at 10 µM (human CD39 [2]; read-out: inhibition of human CD39) was over 50%. For the same molecule, the brain permeation [3] was “some brain permeation”, the Ki (human CD39 [4]) was 11 µM and the inhibition type (human CD39 [4]; Km unchanged, Vmax decreased, Hanes-Woolf plot) was “non-competitive, allosteric”.
